{"source": "ChEMBL document CHEMBL1154907", "about": "“Synthesis and preclinical evaluations of 2-(2-fluorophenyl)-6,7-methylenedioxyquinolin-4-one monosodium phosphate (CHM-1-P-Na) as a potent antitumor agent” (J Med Chem, 2010)", "key": {"Rattus norvegicus": {"species": "Rattus norvegicus", "test": "Displacement of […] from benzodiazepine binding site of rat GABAA receptor at 10 uM radioligand binding assay", "in_short": "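Radioligand binding screen run by contract lab under standard protocols; rat GABA_A sites; single-point inhibition at 10 μM, with IC50 determined where inhibition was significant.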"}, "[1]": {"test": "Toxicity in ip dosed nude mouse assessed as maximum tolerated dose", "format": "organism-based", "settings": "in vivo"}, "[2]": {"test": "Mean residence time in CD1 mouse at 10 mg/kg, ip", "format": "ADME, organism-based", "set-up": "dose 10 mg/kg, route intraperitoneal", "settings": "in vivo", "in_short": "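Male CD-1 (Crl.) mice, 22-24 g, single 10 mg/kg ip bolus of parent drug in cremophor/DMSO/saline (20/5/75, v/v; 2 mg/mL, 5 mL/kg). Blood sampled at 0, 5, 15, 30 min, 1, 1.5, 2, 4, 6, 9, 24, 27 h, three mice per time point. Plasma extracted with acetonitrile, analysed by LC-MS/MS. Parameters calculated from mean plasma concentrations.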"}, "U-251": {"tested_on": "U-251", "test": "Growth inhibition of human U251 cells by SRB assay", "format": "functional", "in_short": "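Cancer cell panel; growth measured by sulforhodamine B colorimetric method across five concentrations from 10^-4 to 10^-8 M; GI50, TGI and LC50 derived from computer-analysed dose-response curves.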"}}, "data": [{"smiles": "O=c1cc(-c2ccccc2F)[nH]c2cc3c(cc12)OCO3", "values": [{"measurement": "inhibition", "setting": "Rattus norvegicus", "value": 83, "unit": "%"}, {"measurement": "MTD", "setting": "[1]", "value": 200, "unit": "mg/kg"}, {"measurement": "MRT", "setting": "[2]", "value": 7.3, "unit": "h"}, {"measurement": "GI50", "setting": "U-251; U-251", "value": 0.0692, "unit": "µM"}, {"measurement": "CC50", "setting": "U-251; U-251, read-out: pLC50 (converted)", "value": "> 100", "unit": "µM"}, {"measurement": "TGI", "setting": "U-251; U-251, read-out: pTGI (converted)", "value": 18.2, "unit": "µM"}]}]}
